Each block holds one compound with its values, some of them ahead of it.
Columns and labels:
[1] = Selectivity index, ratio of CC50 for mouse RAW264.7 cells to IC50 for MNV1 CW1 infected in mouse RAW264.7 cells; assay type: functional
[2] = Cytotoxicity against mouse RAW264.7 cells assessed as maximum non-toxic dose after 48 hrs by MTT assay; assay type: cell-based
Outline: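 RAW 264.7 cells exposed 48 h to serial dilutions (top 150 µM, 100 µM for one compound) in duplicate, control 0.25% DMSO. MTT 0.5 mg/mL added for 4 h, formazan dissolved in DMSO, absorbance 550 nm. […] 3–4 independent experiments.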

rhinovirus A1B = assay: Antiviral activity against HRV-1B infected in human HeLa cells assessed as inhibition of viral plaque formation; assay type: functional, organism-based, Human rhinovirus 1B; details: Rhinovirus A
[3] = Antiviral activity against MNV1 CW1 infected in mouse RAW264.7 cells assessed as inhibition of viral plaque formation after 24 hrs by neutral red staining; assay type: functional, cell-based, Murine norovirus 1; details: for IC50: Murine norovirus 1, CW1, RAW264.7, 24 h
Outline: (§1)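 Confluent RAW 264.7 cells (plated at 5.0 × 10^5 cells/mL, 24 h, then maintenance medium with 2% FBS) infected 1 h at 37 °C with MNV-1.CW1 at 20-80 PFU/well, with compound present during infection and in first agarose overlay for 24 h. Second overlay with neutral red, further 24 h, plaques counted. Top concentration 50 µM (10 µM for some).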

[4] = Cytotoxicity against mouse RAW264.7 cells after 48 hrs by MTT assay; assay type: cell-based
rhinovirus B14 = assay: Antiviral activity against HRV-14 infected in human HeLa cells assessed as inhibition of viral plaque formation; assay type: functional, organism-based; details: Rhinovirus B
[5] = Cytotoxicity against mouse RAW264.7 cells assessed as cell viability at 2.34 uM after 48 hrs by MTT assay; assay type: cell-based; details: read-out: Activity
[6] = Antiviral activity against MNV1 CW1 infected in mouse RAW264.7 cells assessed as inhibition of viral plaque formation at 50 uM after 24 hrs by neutral red staining; assay type: functional, Murine norovirus 1; details: Norwalk virus, CW1, RAW264.7, 24 h; outline: as §1
[7] = Antiviral activity against MNV1 CW1 infected in mouse RAW264.7 cells assessed as inhibition of viral plaque formation at 10 uM after 24 hrs by neutral red staining; assay type: functional, Murine norovirus 1; details: Norwalk virus, CW1, RAW264.7, 24 h; outline: as §1
RAW264.7 [8] = assay: (§2) Antiviral activity against MNV1 CW1 infected in mouse RAW264.7 cells assessed as inhibition of viral plaque formation treated for 48 hrs after viral infection by neutral red staining; assay type: functional, cell-based; details: Murine norovirus 1
Outline: (§3)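 Compound added only in the agarose overlays for 48 h after 1 h MNV-1.CW1 infection of confluent RAW 264.7 cells; neutral red second overlay at 24 h, plaques counted after further 24 h. IC50 relative to DMSO-treated infected control; run alongside standard conditions.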

[9] = as §2; assay type: functional, cell-based, Murine norovirus 1; details: Norwalk virus, CW1, RAW264.7, 48 h; outline: as §3
RAW264.7 [10] = assay: (§4) Antiviral activity against MNV1 CW1 infected in mouse RAW264.7 cells assessed as inhibition of viral plaque formation treated for 1 hr during viral infection by neutral red staining; assay type: functional, cell-based; details: Murine norovirus 1
Outline: (§5)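 Time-of-addition variant: RAW 264.7 cells exposed to serial compound concentrations only during the 1 h MNV-1.CW1 infection at 37 °C, then compound-free agarose overlays (neutral red second overlay, 24 h + 24 h) and plaque count. IC50 vs DMSO control; three independent experiments in duplicate.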

[11] = as §4; assay type: functional, cell-based, Murine norovirus 1; details: Norwalk virus, CW1, RAW264.7, 1 h; outline: as §5
[12] = Antiviral activity against MNV1 CW1 infected in mouse RAW264.7 cells assessed as inhibition of viral plaque formation treated for 1 hr during viral infection followed by 48 hrs compound addition post infection by neutral red staining; assay type: functional, cell-based, Murine norovirus 1; details: Norwalk virus, CW1, RAW264.7; outline: as §1
RAW264.7 [13] = assay: Cytotoxicity against mouse RAW264.7 cells at 100 uM after 48 hrs by MTT assay; assay type: cell-based; details: raw264.7, 48 h

- IC50 (rhinovirus A1B): 1.1 µM
- IC50 (rhinovirus B14): 1.6 µM
Compound: COc1c(/C=C/c2ccccc2)oc2ccccc2c1=O
- Ratio CC50/IC50 [1]: >4
- MNTC at 48 h ([2]; read-out: MNTD70): 75 µM
- MNTC at 48 h ([2]; read-out: MNTD90): 37.5 µM
- IC50 [3]: 37.9 µM
- CC50 at 48 h [4]: > 150 µM

Compound: COc1ccc(/C=C/c2cc(=O)c3ccccc3o2)cc1
- MNTC at 48 h ([2]; read-out: MNTD70): > 100 µM
- MNTC at 48 h ([2]; read-out: MNTD90): 50 µM

- IC50 (rhinovirus A1B): 9.29 µM
- IC50 (rhinovirus B14): 6.41 µM
Compound: O=c1cc(/C=C/c2ccc(O)cc2)oc2ccccc12
- viability at 48 h, 2.34 µM [5]: 86%
- MNTC at 48 h ([2]; read-out: MNTD70): > 150 µM
- MNTC at 48 h ([2]; read-out: MNTD90): < 2.34 µM
- IC50 [3]: > 50 µM
- CC50 at 48 h [4]: > 150 µM
- inhibition at 50 µM [6]: 21.1%

Compound: C/C(=C\c1ccccc1)c1oc2ccccc2c(=O)c1O
- viability at 48 h, 2.34 µM [5]: 81%
- MNTC at 48 h ([2]; read-out: MNTD70): 18.8 µM
- MNTC at 48 h ([2]; read-out: MNTD90): < 2.34 µM
- IC50 [3]: > 10 µM
- CC50 at 48 h [4]: 46.7 µM
- inhibition at 10 µM [7]: 40.8%

Compound: O=c1cc(/C=C/c2ccc(Cl)cc2)oc2ccccc12
- MNTC at 48 h ([2]; read-out: MNTD70): > 150 µM
- MNTC at 48 h ([2]; read-out: MNTD90): 75 µM

- IC50 (rhinovirus A1B): 5.13 µM
- IC50 (rhinovirus B14): 9.76 µM
Compound: O=c1c(O)c(/C=C/c2ccccc2)oc2ccccc12
- MNTC at 48 h ([2]; read-out: MNTD70): 18.8 µM
- MNTC at 48 h ([2]; read-out: MNTD90): 2.34 µM
- IC50 [3]: > 10 µM
- CC50 at 48 h [4]: 52.1 µM
- inhibition at 10 µM [7]: 6.8%

Compound: O=c1ccoc2ccccc12 [CHROMONE]
- MNTC at 48 h ([2]; read-out: MNTD70): > 150 µM
- MNTC at 48 h ([2]; read-out: MNTD90): 37.5 µM
- inhibition (INH) [3]: 29.9%
- IC50 [3]: > 50 µM
- CC50 at 48 h [4]: > 150 µM

Compound: C/C(=C\c1ccccc1)c1cc(=O)c2ccccc2o1
- Ratio CC50/IC50 [1]: >8.3
- MNTC at 48 h ([2]; read-out: MNTD70): > 150 µM
- MNTC at 48 h ([2]; read-out: MNTD90): > 150 µM
- IC50 [3]: 18 µM
- CC50 at 48 h [4]: > 150 µM

- IC50 (rhinovirus A1B): > 6.25 µM
- IC50 (rhinovirus B14): > 6.25 µM
Compound: Cc1ccc(/C=C/c2cc(=O)c3ccccc3o2)cc1
- Ratio CC50/IC50 [1]: >6.3
- MNTC at 48 h ([2]; read-out: MNTD70): > 150 µM
- MNTC at 48 h ([2]; read-out: MNTD90): > 150 µM
- IC50 [3]: 23.7 µM
- CC50 at 48 h [4]: > 150 µM

Compound: O=c1cc(/C=C/c2ccccc2)oc2cccc(O)c12
- inhibition (RAW264.7 [8]): Dose-dependent effect
- IC50 [9]: 8.2 µM
- Ratio CC50/IC50 [1]: >21.6
- MNTC at 48 h ([2]; read-out: MNTD70): > 150 µM
- MNTC at 48 h ([2]; read-out: MNTD90): 4.69 µM
- inhibition (RAW264.7 [10]): Dose-dependent effect
- IC50 [11]: 39 µM
- IC50 [12]: 6.9 µM
- Activity (RAW264.7 [13]): Non-toxic
- IC50 [3]: 7 µM
- CC50 at 48 h [4]: > 150 µM

Compound: O=c1cc(/C=C/c2ccccc2)oc2cccc(OCc3ccccc3)c12
- MNTC at 48 h ([2]; read-out: MNTD70): > 150 µM
- MNTC at 48 h ([2]; read-out: MNTD90): 75 µM
- IC50 [3]: > 50 µM
- CC50 at 48 h [4]: > 150 µM
- inhibition at 50 µM [6]: 39.4%

- IC50 (rhinovirus A1B): 6.19 µM
- IC50 (rhinovirus B14): > 25 µM
Compound: O=c1cc(/C=C/c2ccccc2)oc2ccccc12
- Ratio CC50/IC50 [1]: >8.5
- MNTC at 48 h ([2]; read-out: MNTD70): > 150 µM
- MNTC at 48 h ([2]; read-out: MNTD90): 75 µM
- IC50 [3]: 17.7 µM
- CC50 at 48 h [4]: > 150 µM

Reference: ChEMBL document CHEMBL1166010, “(E)-2-styrylchromones as potential anti-norovirus agents” (Bioorg Med Chem, 2010)
